The full list was thinned out, with hits kept by preference.
Diaphorase act: activates diaphorase or chemically reduces, flagging diaphorase assay artifacts | 190,000 compounds, 0.005% hits | AID 1229 | Diaphorase/resazurin coupled assay, resorufin fluorescence, 16 min; hits give high values; 1 = vehicle wells, 0 = NADH-free wells | activation factor at 20 µM;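 active means diaphorase activity raised at least twofold by the compound at 20 µM; inactive means activation factor below 2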
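Material: Clostridium kluyveri diaphorase, purified enzyme; Quantity: enzyme 0.07 U/mL final; Medium: HEPES pH 7.4 buffer with MgCl2 and Tween 20; Dosing: single compound dose of 20 µM, 1% DMSO final; Schedule: 16 min reaction at room temperature; Measured by: red resorufin fluorescence at 544/590 nm excitation/emission.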
L major viab: Leishmania major promastigote growth inhibition; inhibition, % at 10 µM; 200,000 compounds, 9% hits; Leishmania major promastigotes, resazurin fluorescence viability; AID 1063;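 further: promastigotes grown with compound for 44 hours at 28 °C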
Diaph inh CS: counter-screen for diaphorase-based assays: diaphorase inhibitors and chemical oxidizers; diaphorase resazurin-to-resorufin fluorescence, NADH, 16 min; bacterial (C. kluyveri) enzyme, not human; inhibition, % at 20 µM; 190,000 compounds, 0.69% hits;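 active means primary screen inhibition at 20 µM above a set limit, cut at about 50% in these data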;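 further: plate controls were DMSO with full reaction for no effect and wells lacking NADH for full effect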
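material = Clostridium kluyveri diaphorase enzyme | amount = 0.14 U/mL diaphorase, enzyme working solution | schedule = incubation 16 min, room temperature | detection = fluorescence of resorufin formed from resazurin, Ex 544/Em 590 nm | benchmarks = positive control minus NADH, DMSO neutral control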
G6PDH CS: inhibits Leuconostoc G6PDH, flagging false hits in G6PDH-based assays. AID 1020. inhibition, % at 5 µM. Purified L. mesenteroides G6PDH, diaphorase/resazurin coupled fluorescence, 45 min. 200,000 compounds, 0.12% hits
PfG6PD inh: PfG6PD (Plasmodium falciparum) enzyme inhibition; PfGluPho enzyme, NADPH resazurin-diaphorase fluorescence; inhibition, % at 20 µM; 350,000 compounds, 0.78% hits; AID 504690;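 active means inhibition reaching at least a set limit at 20 µM in the primary screen, cut at about 59% in these data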;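 further: 0% = DMSO wells with substrate and 100% = DMSO wells lacking glucose-6-phosphate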
Redox H2O2 prof: compounds producing H2O2 with reducing agent – biochemical, NIH compound library profiling, artefact control for MLSCN library redox annotation, primary screen | AID 878 | 200,000 compounds, 0.03% hits | DTT-dependent redox cycling H2O2, phenol red/HRP absorbance; 100% = 100 µM peroxide control, 0% = buffer | activation, % at 10 µM;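 active means activation of at least 50% relative to the plate's high and low controls in the primary single-dose screen; inactive means activation below 50%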;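 further: compound incubated with DTT at 0.8 mM final as the reducing agent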
* = called active by the depositor; . = no result given. Unless noted, no stated cut-off is given here; in the data, active means inhibition above about 50%; inactive means the rest.

SMILES | Diaphorase act | L major viab | Diaph inh CS | G6PDH CS | PfG6PD inh | Redox H2O2 prof
O=c1c2c([nH]c3ccccc13)CCC2 | . | . | . | . | 15.7 | .
Oc1cccc(C=NCc2ccccc2)c1O | 0.4 | -5.7 | 61.7* | 60.2* | 48.5 | -0.3
CCc1ccc(C(=O)NNC(=O)CCc2nc3ccccc3c(=O)[nH]2)cc1 | . | . | . | . | -3.3 | .
CC(=O)Nc1ccc(N(C(=O)Cc2c[nH]c3ccccc23)C(C(=O)NC2CCCCC2)c2ccco2)cc1 (stereo not drawn) | 0.9 | 59.6* | 12.3 | 6.6 | 11.3 | 0.6
Cc1snc(SCC(=O)c2ccc([N+](=O)[O-])cc2)c1C#N | 0.8 | 4.2 | 18.6 | -8.5 | 62.2* | -0.7
CCS(=O)(=O)N1Cc2ccccc2CC1C(=O)Nc1nc2ccccc2s1 (stereo not drawn) | 0.8 | 67.0* | 20.9 | 8.6 | -12.5 | -0.3
Cc1cc(=O)[nH]c2c(C)c(N)ccc12 | 0.9 | -6.2 | 7.4 | -1.3 | 8.5 | 2.3
CC1CCCCN1S(=O)(=O)c1ccc(C(=O)Nc2nnc(-c3ccncc3)o2)cc1 (stereo not drawn) | 1 | 8.3 | -3.0 | 0.1 | -35.6 | -0.3
Clc1ccc(Cl)c(OCCN2CCCC2)c1 | . | . | . | . | 1.3 | .
O=C(c1ccccc1)N1N=C(c2cccs2)CC1c1ccccc1O (stereo not drawn) | . | . | . | . | 7.0 | .
Cc1ccc(COc2ccccc2C(=S)N2CCCC2)cc1 | 0.9 | 75.7* | 5.8 | 6.6 | 25.2 | 0.2
O=C(c1cccs1)N1CCC(N2CCN(c3ccccc3)CC2)CC1 | 1 | 86.0* | 3.7 | 11.5 | 10.2 | -2.5
O=C(O)/C=C\C(=O)NC1CCCCC1 | 0.9 | -7.3 | 5.0 | 2.7 | 6.5 | 0.2
Cc1ccc2[nH]c3c(c2c1)CN(C(=O)CN1CCSCC1)CC3 | 0.8 | -2.9 | 15.1 | -2.5 | . | 2.4
COc1ccc(CCN2CCC(Nc3nc4ccccc4n3Cc3ccc(F)cc3)CC2)cc1 | 0.9 | 100.4* | 12.2 | 15.2 | 14.6 | 1.0
Cc1cc(NCCCn2ccnc2)n2nc(C)c(-c3ccc(Cl)cc3)c2n1 | 1.2 | 98.1* | -17.8 | -3.8 | 16.1 | 0.8
COc1ccccc1CNC(=O)C1CC2Cn3c(nc4cc(Cl)c(Cl)cc43)C2N1C (stereo not drawn) | . | . | . | . | 10.6 | .
CC(C)c1ccccc1NC(=S)NN(Cc1ccccc1)c1ccccc1 | 1 | 54.1* | -1.6 | 7.9 | 2.6 | -8.1
CCOC(=O)c1cc2c(ccn2C)n1CC(=O)N1CCC(Cc2ccccc2)CC1 | 0.8 | 94.9* | 22.7 | -1.3 | -13.0 | -1.6
Cc1ccccc1C(=O)c1cccn1CC(=O)NCCN1CCN(c2cccc(C)c2C)CC1 | 0.8 | 100.3* | 15.4 | 1.8 | 5.2 | 2.2
O=C(Nc1cc(S(=O)(=O)N2CCCCC2)ccc1N1CCOCC1)c1ccc(F)cc1 | . | . | . | . | -10.0 | .
CCOc1ccccc1Nc1nnc(SCC(=O)NC(=O)c2cccn2C)s1 | 0.9 | 55.7* | 12.7 | 2.7 | 24.5 | -0.1
Cc1cccc(C)c1NC(=O)CSc1nnc(C)c(=O)[nH]1 | 1 | 65.5* | 3.0 | 16.4 | -1.8 | -0.5
CCN(CC)C(=O)CN1CCN(Cc2ccc3c(c2)OCO3)CC1 | . | . | . | . | -0.8 | .
O=C(NC1CC2CCCC(C1)N2C(=S)NCCc1ccccc1)C1CC1 (stereo not drawn) | 0.8 | -6.9 | 19.0 | 10.7 | -4.9 | -0.3
SMILES | Diaphorase act | L major viab | Diaph inh CS | G6PDH CS | PfG6PD inh | Redox H2O2 prof
COc1ccc2[nH]c(=O)c(CN(C(C)=O)C3CCCCC3)cc2c1 | 0.9 | -0.7 | 6.6 | 6.6 | 4.3 | -0.2
Cc1ccccc1-c1cccc([C@@H]2C[C@H]3CN(Cc4cccnc4)C(=O)[C@]34CCCN24)c1 | 0.9 | 62.6* | 13.0 | 0.7 | 3.0 | 0.6
CCOc1ccc(S(=O)(=O)NCCCN2CCOCC2)c2ccccc12 | 0.9 | 85.3* | 8.8 | 4.9 | 3.1 | 0.2
CCC(=O)Nc1ccc(C(=O)OCc2ccc(Cl)c(Cl)c2)cc1 | 0.8 | 64.7* | 23.3 | -19.4 | -5.1 | -0.3
O=C(O)c1cccc(S(=O)(=O)Nc2ccccc2Oc2ccccc2)c1 | . | . | . | . | -9.3 | .
CCOc1cc(NC(=O)c2ccco2)c(OCC)cc1NC(=O)Cc1cccc(OC)c1 | 0.6 | 63.4* | 43.2 | -57.2 | 27.0 | 1.3
N#Cc1ccc(OCC(=O)N/N=C2/CC(c3ccccc3)Oc3ccccc32)cc1 (stereo not drawn) | 1 | 52.6* | 2.3 | -13.7 | -3.3 | 0.0
CC1CCN(S(=O)(=O)c2ccc(Cl)cc2Br)CC1 | 1 | 3.6 | 2.9 | -6.5 | -1.9 | 1.7
c1cnc2ccc(C(c3nnnn3C3CCCCC3)N3CCN4CCCC4C3)cc2c1 (stereo not drawn) | 0.9 | 72.3* | 9.5 | 4.7 | 11.8 | -0.2
C/C=C/c1ccc(OCCCCNCc2ccco2)c(OC)c1 | 0.9 | 92.6* | 10.7 | -1.2 | 4.6 | -0.8
Clc1ccc(/C=N/NC2=Nc3cccc4cccc2c34)cc1 | 0.9 | -0.8 | 6.5 | -23.0 | 30.9 | 0.7
COc1ccc(/C=C2\CCc3ccccc3C2=O)cc1Cn1cccn1 | 0.7 | 86.4* | 25.4 | 3.1 | 33.0 | 0.1
CC1(C)CC(N=C2C([N+](=O)[O-])=CC=C3C2=NC2(CCCCC2)N3O)CC(C)(C)N1 | . | . | . | . | 16.1 | .
O=C(N/N=C/c1cc(Cl)cc([N+](=O)[O-])c1O)c1ccccc1NS(=O)(=O)c1cccs1 | . | . | . | . | -53.1 | .
COc1cc(NC(=O)C2=C(N3CCOCC3)/C(=C/c3ccc(Cl)cc3)CC2)cc(OC)c1OC | 0.7 | 16.6 | 35.0 | -37.1 | 6.6 | 0.7
CC(C)(C)c1ccc(C(=O)OCCNC(=O)c2c(Cl)nc3ccccn23)cc1 | 0.8 | 75.6* | 17.3 | -2.0 | 3.8 | 2.2
O=c1[nH]c(CSc2ccccn2)nc2c1oc1ccccc12 | 1 | -7.2 | -1.8 | 0.1 | 4.5 | 0.5
O=C(CN(Cc1cccs1)S(=O)(=O)c1ccc(S(=O)(=O)NC2CCCCC2)cc1)Nc1ccccc1 | 1 | 41.1 | -2.1 | 4.2 | -7.5 | -0.5
CC(c1ccccc1)N1CCC(CNC(=S)Nc2cccc(Cl)c2)C1 (stereo not drawn) | 1 | 94.9* | 4.5 | 4.0 | 18.8 | 0.7
C/C(=N\NC(=O)c1cc(-c2ccncc2)nc2ccccc12)c1ccc(OC(F)F)cc1 | 0.8 | 89.0* | 16.2 | 6.0 | 16.9 | 0.5
Cc1cccc(NC(=O)CSc2nnc(CNC(=O)c3ccc(S(=O)(=O)N(C)C)cc3)n2-c2ccccc2)c1 | 1 | 54.7* | 0.7 | 12.9 | 0.8 | 0.4
Cc1sc(NC(=O)c2ccco2)c(C(c2ccc(F)cc2)N2CCN(C)CC2)c1C (stereo not drawn) | 0.9 | 51.4* | 9.0 | 1.1 | 5.3 | -0.9
O=C(CN1CCN(c2ccc(C(F)(F)F)cn2)CC1)NCc1ccc2c(c1)OCO2 | . | . | . | . | 17.4 | .

Bioassay records: PubChem, several laboratories
